The source of these data is ChEMBL document CHEMBL1157562, “Piperazinyl glutamate pyridines as potent orally bioavailable P2Y12 antagonists for inhibition of platelet aggregation” (J Med Chem, 2010).

One assay concerns Platelet. The assay can be described thus: Relative potency, ratio of IC50 for drug to IC50 for AZD-6140 for platelet aggregation in human platelet rich plasma. Type of assay: functional.
The nature of assay [1]: Antiplatelet aggregation activity against adenosine diphosphate-induced human platelet rich plasma assessed as inhibition of platelet aggregation by turbidimetric method. To be noted: Homo sapiens, Platelet, Plasma. Type of assay: functional. An outline of the steps:
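Human PRP, prepared by two-step centrifugation and adjusted to 330 000 platelets/μL with PPP. Compound was preincubated 5 min at 37 °C in 0.5% DMSO, then 20 μM ADP was added. OD626 was read kinetically for 15 min at 37 °C with mixing between reads.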

The target in another assay is P2Y purinoceptor 12 (Homo sapiens, UniProt Q9H244). The assay is described as follows: Displacement of [33P]ADP from human recombinant P2Y12 receptor expressed in CHO cells. Type of assay: cell-based. Summed up:
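Washed membranes from CHO cells expressing synthetic human P2Y12, incubated 1 h at room temperature with 0.2 nM 33P-MeSADP in 50 mM Tris/100 mM NaCl/1 mM EDTA. Compound was tested as a 7-point 3-fold series in triplicate. Nonspecific binding was defined with 300 nM 2-MeSADP, followed by filtration.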

Chain of P2Y purinoceptor 12 (Q9H244 whole entry): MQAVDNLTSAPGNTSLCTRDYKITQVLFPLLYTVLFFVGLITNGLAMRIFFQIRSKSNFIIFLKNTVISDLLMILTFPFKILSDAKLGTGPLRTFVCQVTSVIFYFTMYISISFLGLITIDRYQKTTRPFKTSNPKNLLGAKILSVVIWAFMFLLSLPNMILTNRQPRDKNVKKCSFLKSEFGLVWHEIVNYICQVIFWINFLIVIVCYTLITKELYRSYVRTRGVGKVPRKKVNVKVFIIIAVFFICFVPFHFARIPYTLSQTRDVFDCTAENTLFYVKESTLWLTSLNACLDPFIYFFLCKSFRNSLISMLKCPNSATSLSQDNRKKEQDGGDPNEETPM

Consider `CCCCCOC(=O)N1CCN(C(=O)[C@H](CCC(=O)O)NC(=O)c2cc(N3CCC(CN4CCCC4)CC3)cc(-c3ccccc3)n2)CC1`, for which the “Ratio IC50” value in the assay with Platelet was 0.93.
As to `CCCCOC(=O)N1CCN(C(=O)[C@H](CCC(=O)O)NC(=O)c2cc(N3CCC(CNC)CC3)cc(-c3ccccc3)n2)CC1`, in the assay on Platelet, the “Ratio IC50” value turned out to be 1.
`CCCCCOC(=O)N1CCN(C(=O)[C@H](CCC(=O)O)NC(=O)c2cc(N3CCC(CNC)CC3)cc(-c3ccccc3)n2)CC1`: the “Ratio IC50” value in the assay with Platelet is given as 0.99.
Take `CCCNC(=S)N1CCN(C(=O)[C@H](CCC(=O)O)NC(=O)c2cccc(-c3ccccc3)n2)CC1`: the IC50 in assay [1] came out at 81 µM. Besides, the Ki at P2Y purinoceptor 12 worked out at 0.042 µM.
Take `CCCCCOC(=O)N1CCN(C(=O)[C@H](CCC(=O)O)NC(=O)c2cc(NC(=O)N3CCCCC3)cc(-c3ccccc3)n2)CC1`: in assay [1], the IC50 was above 10 µM. Besides, the Ki on P2Y purinoceptor 12 is 0.0058 µM.
The matching figures for `CCCNC(=O)N1CCN(C(=O)[C@H](CCC(=O)O)NC(=O)c2cccc(-c3ccccc3)n2)CC1`: above 100 µM and 0.277 µM.
The matching figures for `CCCN(CCC)c1cc(C(=O)N[C@@H](CCC(=O)O)C(=O)N2CCN(C(=O)OCC)CC2)nc(-c2ccccc2)c1`: above 100 µM and 0.045 µM.
The matching figures for `CCCCC(=O)N1CCN(C(=O)[C@H](CCC(=O)O)NC(=O)c2cccc(-c3ccccc3)n2)CC1`: above 100 µM and 1.43 µM.
On to `CCCCCOC(=O)N1CCN(C(=O)[C@H](CCC(=O)O)NC(=O)c2cc(NC(=O)OCCOC)cc(-c3ccccc3)n2)CC1`, for which the IC50 in assay [1] was above 10 µM. The Ki at P2Y purinoceptor 12 stood at 0.0014 µM.
For `CC(C)(C)OC(=O)CC[C@H](NC(=O)c1cccc(-c2ccccc2)n1)C(=O)N1CCNCC1` the same measures were above 100 µM and above 5.68 µM.
The matching figures for `Cc1cccc(N2CCN(C(=O)[C@H](CCC(=O)O)NC(=O)c3cc(-c4ccccc4)cc(-c4ccccc4)c3)CC2)c1`: above 100 µM and 1.43 µM.
The matching figures for `CCCCNC(=O)N1CCN(C(=O)[C@H](CCC(=O)O)NC(=O)c2cccc(-c3ccccc3)n2)CC1`: above 100 µM and 0.613 µM.
Take `CCOC(=O)N1CCN(C(=O)[C@H](CCC(=O)O)NC(=O)c2cccc(-c3ccccc3)c2)CC1`: the IC50 in assay [1] is above 100 µM. In addition, the Ki on P2Y purinoceptor 12 was found to be 3.64 µM.
For the molecule `O=C(O)CC[C@H](NC(=O)c1cccc(-c2ccccc2)n1)C(=O)N1CCN(C(=O)OCc2ccccc2)CC1`, the IC50 in assay [1] was above 100 µM. The Ki at P2Y purinoceptor 12 amounted to 0.196 µM.
The matching figures for `COCC(=O)N1CCN(C(=O)[C@H](CCC(=O)O)NC(=O)c2cccc(-c3ccccc3)n2)CC1`: above 100 µM and above 3.59 µM.
The matching figures for `CCOC(=O)N1CCN(C(=O)[C@H](CCC(=O)O)NC(=O)c2nccc(-c3ccccc3)n2)CC1`: 74 µM and 1.19 µM.
As for `CCCC(=O)N1CCN(C(=O)[C@H](CCC(=O)O)NC(=O)c2cccc(-c3ccccc3)n2)CC1`, the IC50 in assay [1] was above 100 µM. For the same molecule, the Ki on P2Y purinoceptor 12 was 3.1 µM.
The matching figures for `CC(C)OC(=O)N1CCN(C(=O)[C@H](CCC(=O)O)NC(=O)c2cccc(-c3ccccc3)n2)CC1`: above 100 µM and 0.28 µM.
For `CCCCCOC(=O)N1CCN(C(=O)[C@H](CCC(=O)O)NC(=O)c2cc(NC(=O)CNC)cc(-c3ccccc3)n2)CC1` the same measures were above 10 µM and 0.0057 µM.
The matching figures for `CC(=O)N1CCN(C(=O)[C@H](CCC(=O)O)NC(=O)c2cccc(-c3ccccc3)n2)CC1`: above 100 µM and above 3.59 µM.
In the case of `CCOC(=O)N1CCN(C(=O)[C@H](CCC(=O)O)NC(=O)c2cc(-c3ccccc3)nc(-c3ccccc3)c2)CC1`, the IC50 in assay [1] is above 50 µM. Also, the Ki at P2Y purinoceptor 12 turned out to be 0.484 µM.
The matching figures for `CCCCCOC(=O)N1CCN(C(=O)[C@H](CCC(=O)O)NC(=O)c2cc(CC3CCCCC3)cc(-c3ccccc3)n2)CC1`: above 10 µM and 0.0086 µM.
For `Cc1cccc(N2CCN(C(=O)[C@H](CCC(=O)O)NC(=O)c3cc(-c4ccccc4)ccn3)CC2)c1`, the IC50 in assay [1] is above 100 µM. Moreover, the Ki at P2Y purinoceptor 12 was above 5.7 µM.
